CAL PDZ FP-1: blocks peptide binding to human CAL PDZ domain | hit rate 0.02% among 330,000 | purified CAL PDZ, TMR-peptide fluorescence polarization, 1 h | AID 504414 | inhibition, % at 20 µM | Q9HD26;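 active = highest replicate inhibition of at least 40%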
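System: purified tagged CAL PDZ domain construct (CerCALP). Schedule: 1 h incubation at room temperature before polarization reading. Medium: 25 mM sodium phosphate pH 7.4, 150 mM NaCl, TCEP, IgG, Thesit. Read-out: percent inhibition from loss of millipolarization. Measured by: FP readout, S and P plane fluorescence. Probe or stimulus: fluorescent TMR peptide probe.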
CAL PDZ FP-2: CAL PDZ (human) peptide binding inhibition. Q9HD26. purified CAL PDZ, TMR-peptide fluorescence polarization, 1 h. inhibition, % at 24.9 µM. hit rate 0.92% among 300,000. AID 602252;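 active = mean inhibition of at least 30% with at least half of replicates also reaching 30%; inconclusive = no clear call, values can overlap the other calls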
Keap1-Nrf2 PPI: inhibitors of human Keap1-Nrf2 protein-protein interaction; Q14145; inhibition, % at 9.4 µM; hit rate 0.15% among 340,000; Keap1 Kelch-Nrf2 peptide fluorescence polarization, 1536-well; in the data active = inhibition above about 12%; inconclusive = no clear call, values can overlap the other calls; inactive = below about 7.3%;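 note: human Keap1 Kelch domain with fluorescein labeled Nrf2 9mer peptide probe; higher means more block of Keap1 binding to Nrf2 peptide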
miR-122 sensor: miR-122 inhibition in Huh7 cells; activation (reporter increase), % at 12.5 µM; hit rate 0.3% among 340,000; Huh7 miR-122 Renilla luciferase sensor, 48 h; neutral wells = 0, positive control = 100;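 active = mean replicate activation score at least 90 and every replicate individually at or above 90; inconclusive = only one of the two criteria met; inactive = neither criterion met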;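 note: higher luciferase means less miR-122 activity so hits act as miR-122 inhibitors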
LANA DNA inh: blocks KSHV LANA C-terminal domain binding to DNA; MBP-C-LANA/FAM-LBS DNA binding, fluorescence polarization; inhibition, % at 9 µM; hit rate 0.078% among 340,000; AID 504423;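 active = highest replicate inhibition at or above 60% at 9 µM, even if other replicates fall short; inactive = all replicates below 60% inhibition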
Numbers stand for hits; n = inactive; u = inconclusive; x = not tested or not shown; + = active, no number; [ ] = another dose, or the depositor's remark. Most compounds without a hit are left out; they make up all but 1.1% or so of the library.

SMILES	CAL PDZ FP-1	CAL PDZ FP-2	Keap1-Nrf2 PPI	miR-122 sensor	LANA DNA inh
CCN(CC)CCn1c2c(c(SCC(=O)NCc3ccccc3)nc1=O)CCC2	n	39.1	n	n	n
COc1ccccc1CNC(=O)C[C@@H]1C[C@@H]2c3cc(NC(=O)Nc4ccccc4F)ccc3O[C@@H]2[C@H](CO)O1	x	x	x	n	x
O=C(CNc1cccc([N+](=O)[O-])c1)NCCCc1ccccc1	n	38	n	n	n
N#CCCN(C(=O)COC(=O)c1ccc(S(=O)(=O)N2CCOCC2)cc1)c1ccccc1	n	x	n	n	n
O=C(COc1ccccc1-c1ccccc1)N/N=C/c1cccc2ccccc12	n	n	n	n	n
CCc1ccccc1N(CC(=O)O)S(C)(=O)=O	x	43	n	n	n
CCOC(=O)CSc1nnc(-c2ccc3ncccc3c2)n1C	n	+	n	x	n
C[C@@H]1CN([C@@H](C)CO)C(=O)c2cc(NC(=O)CCCN(C)C)ccc2O[C@@H](C)CCCCO[C@H]1CN(C)S(=O)(=O)c1cccs1	x	x	x	n	x
Cc1ccc(S(=O)(=O)N(C)C[C@H]2Oc3c(NC(=O)C4CCOCC4)cccc3C(=O)N([C@@H](C)CO)C[C@H]2C)cc1	x	x	x	n	x
COc1ccc(S(=O)(=O)N(C)C[C@H]2OCCCC[C@H](C)Oc3ccc(NS(C)(=O)=O)cc3C(=O)N([C@@H](C)CO)C[C@@H]2C)cc1	x	x	x	n	x
COc1ccc(-c2csc(N(Cc3ccco3)C(=O)c3cccs3)n2)cc1	191	n	n	n	n
Cc1cc(C)nc(SCc2cc(=O)c(OC(=O)c3cc([N+](=O)[O-])ccc3Cl)co2)n1	n	n	n	x	n
C[C@H](CO)N1C[C@H](C)[C@@H](CN(C)C(=O)CCC(F)(F)F)OCCCC[C@H](C)Oc2ccc(NC(=O)NC3CCCCC3)cc2C1=O	x	x	x	n	x
CCN(CC)Cc1cc(C(C)(C)C)cc(N2CCOCC2)c1O	n	n	n	n	n
O=C(Nc1ccccc1N1CCCCC1)c1ccc(Cl)c([N+](=O)[O-])c1	n	x	n	n	n
CCCNC(=O)N1[C@H](CN(C)C(C)=O)[C@@H](c2ccc(C3=CCCC3)cc2)[C@@H]1CO	x	x	x	n	x
CCC(C)c1ccccc1NC(=O)COC(=O)CCc1cc(OC)c(OC)c(OC)c1 (configuration not stated)	n	83	n	x	n
CN1CCN(c2ccccc2NC(=O)c2ccc(N3CCCC3)c([N+](=O)[O-])c2)CC1	58.4	43.3	n	x	n
C[C@H]1CN([C@@H](C)CO)C(=O)Cc2cc(NC(=O)Cc3ccccc3)ccc2O[C@H]1CN(C)C(=O)Nc1ccc(F)cc1	x	x	x	n	x
COc1ccccc1CNC(=O)C[C@H]1C[C@H]2c3cc(NS(C)(=O)=O)ccc3O[C@H]2[C@H](CO)O1	x	x	x	n	x
CCCC(=O)n1nc(-c2ccc(C)cc2)nc1NCc1ccco1	n	81	n	x	n
CN(Cc1cccc(F)c1)C(=O)c1ccc2c(=O)n3c(nc2c1)CCC3	n	65	n	n	n
Cn1c(=O)c2[nH]c(NN=Cc3ccccc3)nc2n(C)c1=O	n	94	n	n	n
COc1ccc(-n2c(C)c(C(C)=O)c3cc(OCC(N)=O)ccc32)cc1	n	37.6	n	n	n
CSc1ccc(/C=N/N(C)S(=O)(=O)c2ccc(C)cc2)cc1	n	n	n	n	n
SMILES	CAL PDZ FP-1	CAL PDZ FP-2	Keap1-Nrf2 PPI	miR-122 sensor	LANA DNA inh
Cc1noc(C)c1NC(=O)Nc1cccc2c1O[C@@H](CN(C)Cc1ccc(Cl)c(Cl)c1)[C@@H](C)CN([C@H](C)CO)C2=O	x	x	x	114.1[16.7 µM]	x
O=C(C[n+]1cccc(Br)c1)c1ccccc1	n	n	n	n	n
CCCCCOc1ccc(C(=O)Nc2ccc(N3CCOCC3)cc2N2CCOCC2)cc1	n	44.6	n	n	n
COc1ccccc1NC(=O)c1ccccc1S(=O)(=O)c1ccc([N+](=O)[O-])cc1	n	72	n	n	n
Cc1ccc(S(=O)(=O)CCc2nnc(N)s2)cc1C	n	n	n	n	n
CC(C)(C)c1nc(Sc2ccc([N+](=O)[O-])cn2)n[nH]1	n	n	n	x	n

Source: PubChem BioAssay
